In brackets after ≈: the same amount, converted by molar mass.
Each compound was assayed on A549 (assay: In vitro antitumor activity against A-549 tumor cells.). Conditions: Homo sapiens.
Assay type: functional, cell-based
How it was run: (§1)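 Adherent lines (human lung A-549, colon HT-29, MEL-28) grown in EMEM/neaa with 5% FCS. Cells plated at 1×10^4 per well in 1 mL medium containing graded sample concentrations, with drug-free growth controls, in duplicate. Incubated 3 days at 37 °C, 5% CO2. Stained with 0.1% crystal violet, or trypsinized and Coulter-counted. IC50 taken from dose–response curves of growth relative to controls.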
Compound `CC(C)CCCC(C)[C@H]1CCC2C3C/C(=N\O)C4=CC(=O)[C@H](O)C[C@]4(C)C3CC[C@@]21C` (stereo partly specified) has an IC50 of 0.125 µg/mL (≈ 0.291 µM).
Compound `CC(C)CCCC(C)[C@H]1CCC2C3C/C(=N\O)C4=CC(=O)[C@@H](O)C[C@]4(C)C3CC[C@@]21C` (stereo partly specified) has an IC50 of 0.125 µg/mL (≈ 0.291 µM).
`CC(C)CCCC(C)[C@H]1CCC2C3C/C(=N\O)C4=CC=CC[C@]4(C)C3CC[C@@]21C` (stereo partly specified) showed an IC50 of 5 µg/mL (≈ 12.6 µM).
`CC(C)CCCC(C)[C@H]1CCC2C3C/C(=N\O)C4=CC(=O)C(O)=C[C@]4(C)C3CC[C@@]21C` (stereo partly specified) showed an IC50 of 0.125 µg/mL (≈ 0.292 µM).
Work on `C[C@]12CCC(=O)C=C1/C(=N/O)CC1C2CC[C@@]2(C)C1CC[C@@H]2O` (stereo partly specified) yielded an IC50 of 5 µg/mL (≈ 15.8 µM).
In the case of `CC(C)CCC[C@@H](C)C1CCC2C3C/C(=N\O)C4=C[C@@H](O)CC[C@]4(C)C3CC[C@@]21C` (stereo partly specified), the IC50 is reported as 10 µg/mL (≈ 24.1 µM).
Compound `CC(C)CCCC(C)[C@H]1CCC2C3C/C(=N\O)C4=C[C@@H](O)[C@@H](O)C[C@]4(C)C3CC[C@@]21C` (stereo partly specified) has an IC50 of 1.25 µg/mL (≈ 2.9 µM).
For `C[C@]12CCC(=O)C=C1/C(=N/O)CC1C2CC[C@]2(C)C(=O)CCC12` (stereo partly specified), the IC50 was 5 µg/mL (≈ 15.9 µM).
`CC(C)CCCC(C)[C@H]1CCC2C3C/C(=N\O)C4=CC(=O)CC[C@]4(C)C3CC[C@@]21C` (stereo partly specified) gave an IC50 of 1.25 µg/mL (≈ 3.02 µM).
In the case of `CC(C)CCCC(C)[C@H]1CCC2C3C/C(=N\O)C4=C[C@H](O)[C@H](O)C[C@]4(C)C3CC[C@@]21C` (stereo partly specified), the IC50 is reported as 1.25 µg/mL (≈ 2.9 µM).
Compound `CC(C)[C@H](C)[C@@]1(C)C[C@@H]1[C@@H](C)C1CCC2C3C/C(=N\O)C4=CC(=O)CC[C@]4(C)C3CC[C@@]21C` (stereo partly specified) has an IC50 of 5 µg/mL (≈ 11 µM).
With `CC[C@H](CCC(C)[C@H]1CCC2C3C/C(=N\O)C4=CC(=O)CC[C@]4(C)C3CC[C@@]21C)C(C)C` (stereo partly specified) the IC50 was 10 µg/mL (≈ 22.6 µM).
For `CC(C)[C@H](C)[C@@]1(C)C[C@@H]1[C@@H](C)C1CCC2C3C/C(=N\O)C4=C[C@@H](O)CC[C@]4(C)C3CC[C@@]21C` (stereo partly specified), the IC50 was 10 µg/mL (≈ 21.9 µM).
`C[C@@]12CCCC1C1C/C(=N\O)C3=CC(=O)CC[C@]3(C)C1CC2` (stereo partly specified) gave an IC50 of 5 µg/mL (≈ 16.6 µM).

These compounds were tested on SK-MEL-28 (assay: In vitro antitumor activity against MEL-28 tumor cells.). Conditions: Homo sapiens.
Assay type: functional, cell-based
How it was run: as §1
With `CC(C)CCCC(C)[C@H]1CCC2C3C/C(=N\O)C4=CC(=O)[C@H](O)C[C@]4(C)C3CC[C@@]21C` (stereo partly specified) the IC50 was 0.125 µg/mL (≈ 0.291 µM).
Compound `CC(C)CCCC(C)[C@H]1CCC2C3C/C(=N\O)C4=CC(=O)[C@@H](O)C[C@]4(C)C3CC[C@@]21C` (stereo partly specified) has an IC50 of 0.125 µg/mL (≈ 0.291 µM).
`CC(C)CCCC(C)[C@H]1CCC2C3C/C(=N\O)C4=CC=CC[C@]4(C)C3CC[C@@]21C` (stereo partly specified) showed an IC50 of 5 µg/mL (≈ 12.6 µM).
`CC(C)CCCC(C)[C@H]1CCC2C3C/C(=N\O)C4=CC(=O)C(O)=C[C@]4(C)C3CC[C@@]21C` (stereo partly specified) gave an IC50 of 0.125 µg/mL (≈ 0.292 µM).
With `C[C@]12CCC(=O)C=C1/C(=N/O)CC1C2CC[C@@]2(C)C1CC[C@@H]2O` (stereo partly specified) the IC50 was 5 µg/mL (≈ 15.8 µM).
For `CC(C)CCC[C@@H](C)C1CCC2C3C/C(=N\O)C4=C[C@@H](O)CC[C@]4(C)C3CC[C@@]21C` (stereo partly specified), the IC50 was 10 µg/mL (≈ 24.1 µM).
Compound `CC(C)CCCC(C)[C@H]1CCC2C3C/C(=N\O)C4=C[C@@H](O)[C@@H](O)C[C@]4(C)C3CC[C@@]21C` (stereo partly specified) has an IC50 of 1.25 µg/mL (≈ 2.9 µM).
`C[C@]12CCC(=O)C=C1/C(=N/O)CC1C2CC[C@]2(C)C(=O)CCC12` (stereo partly specified) was tested, and the IC50 was 5 µg/mL (≈ 15.9 µM).
`CC(C)CCCC(C)[C@H]1CCC2C3C/C(=N\O)C4=CC(=O)CC[C@]4(C)C3CC[C@@]21C` (stereo partly specified) gave an IC50 of 2.5 µg/mL (≈ 6.04 µM).
`CC(C)CCCC(C)[C@H]1CCC2C3C/C(=N\O)C4=C[C@H](O)[C@H](O)C[C@]4(C)C3CC[C@@]21C` (stereo partly specified) gave an IC50 of 1.25 µg/mL (≈ 2.9 µM).
With `CC(C)[C@H](C)[C@@]1(C)C[C@@H]1[C@@H](C)C1CCC2C3C/C(=N\O)C4=CC(=O)CC[C@]4(C)C3CC[C@@]21C` (stereo partly specified) the IC50 was 5 µg/mL (≈ 11 µM).
`CC[C@H](CCC(C)[C@H]1CCC2C3C/C(=N\O)C4=CC(=O)CC[C@]4(C)C3CC[C@@]21C)C(C)C` (stereo partly specified) showed an IC50 of 10 µg/mL (≈ 22.6 µM).
Work on `CC(C)[C@H](C)[C@@]1(C)C[C@@H]1[C@@H](C)C1CCC2C3C/C(=N\O)C4=C[C@@H](O)CC[C@]4(C)C3CC[C@@]21C` (stereo partly specified) yielded an IC50 of 10 µg/mL (≈ 21.9 µM).
In the case of `C[C@@]12CCCC1C1C/C(=N\O)C3=CC(=O)CC[C@]3(C)C1CC2` (stereo partly specified), the IC50 is reported as 5 µg/mL (≈ 16.6 µM).

Each compound was assayed on HT-29 (assay: In vitro antitumor activity against HT-29 tumor cells.). Conditions: Homo sapiens.
Assay type: functional, cell-based
How it was run: as §1
For `CC(C)CCCC(C)[C@H]1CCC2C3C/C(=N\O)C4=CC(=O)[C@H](O)C[C@]4(C)C3CC[C@@]21C` (stereo partly specified), the IC50 was 0.25 µg/mL (≈ 0.582 µM).
`CC(C)CCCC(C)[C@H]1CCC2C3C/C(=N\O)C4=CC(=O)[C@@H](O)C[C@]4(C)C3CC[C@@]21C` (stereo partly specified) was tested, and the IC50 was 0.25 µg/mL (≈ 0.582 µM).
`CC(C)CCCC(C)[C@H]1CCC2C3C/C(=N\O)C4=CC=CC[C@]4(C)C3CC[C@@]21C` (stereo partly specified) was tested, and the IC50 was 5 µg/mL (≈ 12.6 µM).
Compound `CC(C)CCCC(C)[C@H]1CCC2C3C/C(=N\O)C4=CC(=O)C(O)=C[C@]4(C)C3CC[C@@]21C` (stereo partly specified) has an IC50 of 0.25 µg/mL (≈ 0.585 µM).
For `C[C@]12CCC(=O)C=C1/C(=N/O)CC1C2CC[C@@]2(C)C1CC[C@@H]2O` (stereo partly specified), the IC50 was 5 µg/mL (≈ 15.8 µM).
In the case of `CC(C)CCC[C@@H](C)C1CCC2C3C/C(=N\O)C4=C[C@@H](O)CC[C@]4(C)C3CC[C@@]21C` (stereo partly specified), the IC50 is reported as 10 µg/mL (≈ 24.1 µM).
`CC(C)CCCC(C)[C@H]1CCC2C3C/C(=N\O)C4=C[C@@H](O)[C@@H](O)C[C@]4(C)C3CC[C@@]21C` (stereo partly specified) was tested, and the IC50 was 1.25 µg/mL (≈ 2.9 µM).
`C[C@]12CCC(=O)C=C1/C(=N/O)CC1C2CC[C@]2(C)C(=O)CCC12` (stereo partly specified) was tested, and the IC50 was 5 µg/mL (≈ 15.9 µM).
For `CC(C)CCCC(C)[C@H]1CCC2C3C/C(=N\O)C4=CC(=O)CC[C@]4(C)C3CC[C@@]21C` (stereo partly specified), the IC50 was 1.25 µg/mL (≈ 3.02 µM).
`CC(C)CCCC(C)[C@H]1CCC2C3C/C(=N\O)C4=C[C@H](O)[C@H](O)C[C@]4(C)C3CC[C@@]21C` (stereo partly specified) gave an IC50 of 1.25 µg/mL (≈ 2.9 µM).
Compound `CC(C)[C@H](C)[C@@]1(C)C[C@@H]1[C@@H](C)C1CCC2C3C/C(=N\O)C4=CC(=O)CC[C@]4(C)C3CC[C@@]21C` (stereo partly specified) has an IC50 of 5 µg/mL (≈ 11 µM).
`CC[C@H](CCC(C)[C@H]1CCC2C3C/C(=N\O)C4=CC(=O)CC[C@]4(C)C3CC[C@@]21C)C(C)C` (stereo partly specified) gave an IC50 of 10 µg/mL (≈ 22.6 µM).
`CC(C)[C@H](C)[C@@]1(C)C[C@@H]1[C@@H](C)C1CCC2C3C/C(=N\O)C4=C[C@@H](O)CC[C@]4(C)C3CC[C@@]21C` (stereo partly specified) was tested, and the IC50 was 10 µg/mL (≈ 21.9 µM).
`C[C@@]12CCCC1C1C/C(=N\O)C3=CC(=O)CC[C@]3(C)C1CC2` (stereo partly specified) gave an IC50 of 5 µg/mL (≈ 16.6 µM).

What follows are compounds tested on P388 (assay: In vitro antitumor activity against P-388 tumor cells.). Conditions: Mus musculus.
Assay type: functional, cell-based
How it was run: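 P-388 lymphoid neoplasm from DBA/2 mouse, grown in suspension in EMEM/neaa with 5% FCS. Seeded at 1×10^4 cells per well in 1 mL medium holding a range of sample concentrations, with drug-free controls, duplicate wells. Incubated 3 days at 37 °C, 5% CO2, 98% humidity. Cells counted by Coulter counter; IC50 read from dose–response curves of % growth versus untreated cultures.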
With `CC(C)CCCC(C)[C@H]1CCC2C3C/C(=N\O)C4=CC(=O)[C@H](O)C[C@]4(C)C3CC[C@@]21C` (stereo partly specified) the IC50 was 0.25 µg/mL (≈ 0.582 µM).
`CC(C)CCCC(C)[C@H]1CCC2C3C/C(=N\O)C4=CC(=O)[C@@H](O)C[C@]4(C)C3CC[C@@]21C` (stereo partly specified) showed an IC50 of 0.25 µg/mL (≈ 0.582 µM).
`CC(C)CCCC(C)[C@H]1CCC2C3C/C(=N\O)C4=CC=CC[C@]4(C)C3CC[C@@]21C` (stereo partly specified) gave an IC50 of 5 µg/mL (≈ 12.6 µM).
`CC(C)CCCC(C)[C@H]1CCC2C3C/C(=N\O)C4=CC(=O)C(O)=C[C@]4(C)C3CC[C@@]21C` (stereo partly specified) was tested, and the IC50 was 0.5 µg/mL (≈ 1.17 µM).
Compound `C[C@]12CCC(=O)C=C1/C(=N/O)CC1C2CC[C@@]2(C)C1CC[C@@H]2O` (stereo partly specified) has an IC50 of 5 µg/mL (≈ 15.8 µM).
For `CC(C)CCC[C@@H](C)C1CCC2C3C/C(=N\O)C4=C[C@@H](O)CC[C@]4(C)C3CC[C@@]21C` (stereo partly specified), the IC50 was 10 µg/mL (≈ 24.1 µM).
For `CC(C)CCCC(C)[C@H]1CCC2C3C/C(=N\O)C4=C[C@@H](O)[C@@H](O)C[C@]4(C)C3CC[C@@]21C` (stereo partly specified), the IC50 was 1.25 µg/mL (≈ 2.9 µM).
`C[C@]12CCC(=O)C=C1/C(=N/O)CC1C2CC[C@]2(C)C(=O)CCC12` (stereo partly specified) was tested, and the IC50 was 5 µg/mL (≈ 15.9 µM).
`CC(C)CCCC(C)[C@H]1CCC2C3C/C(=N\O)C4=CC(=O)CC[C@]4(C)C3CC[C@@]21C` (stereo partly specified) was tested, and the IC50 was 1.25 µg/mL (≈ 3.02 µM).
`CC(C)CCCC(C)[C@H]1CCC2C3C/C(=N\O)C4=C[C@H](O)[C@H](O)C[C@]4(C)C3CC[C@@]21C` (stereo partly specified) gave an IC50 of 1.25 µg/mL (≈ 2.9 µM).
`CC(C)[C@H](C)[C@@]1(C)C[C@@H]1[C@@H](C)C1CCC2C3C/C(=N\O)C4=CC(=O)CC[C@]4(C)C3CC[C@@]21C` (stereo partly specified) was tested, and the IC50 was 5 µg/mL (≈ 11 µM).
`CC[C@H](CCC(C)[C@H]1CCC2C3C/C(=N\O)C4=CC(=O)CC[C@]4(C)C3CC[C@@]21C)C(C)C` (stereo partly specified) gave an IC50 of 10 µg/mL (≈ 22.6 µM).
With `CC(C)[C@H](C)[C@@]1(C)C[C@@H]1[C@@H](C)C1CCC2C3C/C(=N\O)C4=C[C@@H](O)CC[C@]4(C)C3CC[C@@]21C` (stereo partly specified) the IC50 was 10 µg/mL (≈ 21.9 µM).
`C[C@@]12CCCC1C1C/C(=N\O)C3=CC(=O)CC[C@]3(C)C1CC2` (stereo partly specified) was tested, and the IC50 was 5 µg/mL (≈ 16.6 µM).

From ChEMBL document CHEMBL1134552, “Synthesis of cytotoxic 6E-hydroximino-4-ene steroids: structure/activity studies” (J Med Chem, 2001)
